Experimental data: ChEMBL document CHEMBL1126776, “Antihyperglycemic activity of novel naphthalenyl 3H-1,2,3,5-oxathiadiazole 2-oxides” (1993)
Several values for one entry are separate records, joined by “and”; a condition that tells them apart may be missing. Identical values can stand only once.

How the values were obtained:
Mus musculus [1] = assay: Percentage change in plasma glucose after 4 days of treatment in db/db mouse at 20 mg/kg (po) in a postprandial assay; format: functional
Summary of the method: (§1)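 Male db/db (C57BL/KsJ) mice; postprandial assay after 4 days of oral dosing. Result is % change in plasma glucose relative to the vehicle-treated group. Values are mean ± SE with 4–6 mice per group; p < 0.05 flagged.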

Mus musculus [2] = assay: Percentage change in plasma glucose after 4 days of treatment in db/db mouse at 5 mg/kg (po) in a postprandial assay; format: functional; summary of the method: as §1
Mus musculus [3] = assay: Percentage change in plasma glucose after 4 days of treatment in db/db mouse at 1 mg/kg (po) in a postprandial assay; format: functional; summary of the method: as §1
Mus musculus [4] = assay: Percentage change in plasma glucose after 4 days of treatment in db/db mouse at 100 mg/kg (po) in a postprandial assay; format: functional; summary of the method: as §1
Mus musculus [5] = assay: Plasma glucose after treatment in obese ob/ob mice at 200 mg/kg (po); format: functional
Summary of the method: (§2)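 Female obese ob/ob (C57BL/6J) mice, 3-5 months old, fed ad libitum. Oral gavage once daily for 10 days, vehicle 0.2 mL 2% Tween 80/saline (w/v). Decapitated 4 h after the last dose; blood assayed for glucose. Mean ± SEM; p < 0.05 versus vehicle.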

Mus musculus [6] = assay: Plasma glucose after treatment in obese ob/ob mice at 50 mg/kg (po); format: functional; summary of the method: as §2
Mus musculus [7] = assay: Plasma glucose after treatment in obese ob/ob mice at 20 mg/kg (po); format: functional; summary of the method: as §2
Mus musculus [8] = assay: Plasma glucose after treatment in obese ob/ob mice at 5 mg/kg (po); format: functional; summary of the method: as §2
Rattus norvegicus [9] = assay: Plasma glucose levels of nondiabetic rats after 0 hour of drug administration (25 mg/Kg, po); format: functional
Summary of the method: (§3)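 Single oral dose to male Sprague-Dawley nondiabetic rats. Tail-tip blood sampled before dosing and at 1, 2 and 4 h after dosing for plasma glucose. Mean ± SE, n = 5 per group; compared with the respective vehicle group.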

Rattus norvegicus [10] = assay: Plasma glucose levels of nondiabetic rats after 1 hour of drug administration (25 mg/Kg, po); format: functional; summary of the method: as §3
Rattus norvegicus [11] = assay: Plasma glucose levels of nondiabetic rats after 2 hour of drug administration (25 mg/Kg, po); format: functional; summary of the method: as §3
Rattus norvegicus [12] = assay: Plasma glucose levels of nondiabetic rats after 4 hour of drug administration (25 mg/Kg, po); format: functional; summary of the method: as §3
Mus musculus [13] = assay: Percentage change in plasma glucose after 4 days of treatment in db/db mouse at 1 mg/kg (po) in a postprandial assay
Rattus norvegicus [14] = assay: Volume of urine collected after treatment in nondiabetic rats at the dose of 25 mg/kg; format: functional
Summary of the method: (§4)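 Male Sprague-Dawley rats (nondiabetic), dosed daily by mouth for 11 days. Urine collected over 24 h and assayed for glucose; urine volume, water intake and food intake also measured. Values are mean ± SE, n = 6 per group.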

Rattus norvegicus [15] = assay: Volume of urine collected after treatment in nondiabetic rats at the dose of 5 mg/kg; format: functional; summary of the method: as §4
Rattus norvegicus [16] = assay: Change in plasma glucose levels of streptozocin-diabetic rats wtih type I diabetes at dose of 25 mg/kg, po; format: functional
Summary of the method: (§5)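 Male Sprague-Dawley rats made diabetic with streptozocin (100 mg/kg, ip). Drug or vehicle given orally once daily for 3 weeks. Tail-tip blood taken 90 min after the last dose and assayed for plasma glucose. Mean ± SE, n = 9-12 per group.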

Rattus norvegicus [17] = assay: Change in plasma glucose levels of streptozocin-diabetic rats wtih type I diabetes at dose of 5 mg/kg, po; format: functional; summary of the method: as §5
Rattus norvegicus [18] = assay: Change in urinary glucose excretion of nondiabetic rats at the dose of 25 mg/kg; format: functional, Urine
Rattus norvegicus [19] = assay: Amount of food consumed by the rat at a dose of 10 mg/kg; format: functional; summary of the method: as §4
Rattus norvegicus [20] = assay: Amount of food consumed by the rat at a dose of 25 mg/kg; format: functional; summary of the method: as §4
Rattus norvegicus [21] = assay: Amount of food consumed by the rat at a dose of 5 mg/kg; format: functional; summary of the method: as §4
Rattus norvegicus [22] = assay: Volume of water consumed by the rat at a dose of 10 mg/kg; format: functional; summary of the method: as §4
Rattus norvegicus [23] = assay: Volume of water consumed by the rat at a dose of 25 mg/kg; format: functional; summary of the method: as §4
Rattus norvegicus [24] = assay: Volume of water consumed by the rat at a dose of 5 mg/kg; format: functional; summary of the method: as §4
Rattus norvegicus [25] = assay: Volume of urine collected after treatment in nondiabetic rats at the dose of 10 mg/kg; format: functional; summary of the method: as §4
Mus musculus [26] = assay: Percentage change in plasma glucose after 4 days of treatment in db/db mouse at 5 mg/kg (po) in a postprandial assay
[27] = dose 5 mg/kg, in the assay text read “5 mg/kg” for “100 mg/kg”

## COC(CC1=NOS(=O)N1)c1ccc2ccccc2c1 (centres undefined)
Mus musculus [1]
  Change: <-15%

## O=S1NC(Cc2ccc3cc(F)ccc3c2Br)=NO1 (centres undefined)
Mus musculus [2]
  Change: -16%

## N#Cc1cccc2ccc(CC3=NOS(=O)N3)cc12 (centres undefined)
Mus musculus [3]
  Change: <-15%
Mus musculus [2]
  Change: <-15%

## O=S1NC(Cc2ccc3ccc(Br)cc3c2)=NO1 (centres undefined)
Mus musculus [2]
  Change: <-15%

## COc1ccc2cc(CC3=NOS(=O)N3)ccc2c1 (centres undefined)
Mus musculus [1]
  Change: <-15%

## O=S1NC(c2ccc3ccccc3c2)=NO1 (centres undefined)
Mus musculus [1]
  Change: <-15%

## O=S1NC(CCCc2ccc3ccccc3c2)=NO1 (centres undefined)
Mus musculus [1]
  Change: <-15%

## Cc1ccc2ccc(CC3=NOS(=O)N3)cc2c1 (centres undefined)
Mus musculus [1]
  Change: -36%

## COc1c(CC2=NOS(=O)N2)cc(Cl)c2ccccc12 (centres undefined)
Mus musculus [3]
  Change: -17%
Mus musculus [2]
  Change: -31%

## O=S1NC(Cc2cc(Br)c3ccccc3c2)=NO1 (centres undefined)
Mus musculus [3]
  Change: <-15%
Mus musculus [2]
  Change: -21%

## CCc1cccc2cc(CC3=NOS(=O)N3)ccc12 (centres undefined)
Mus musculus [3]
  Change: <-15%
Mus musculus [4]; [27]
  Change: -23%

## CN(C)C(=N)NC(=N)N [METFORMIN]
Mus musculus [5]
  Glucose level: 208 mg/dL
Mus musculus [6]
  Glucose level: 253 mg/dL

## CC1(COc2ccc(CC3SC(=O)NC3=O)cc2)CCCCC1 (centres undefined) [CIGLITAZONE]
Mus musculus [7]
  Glucose level: 189 mg/dL

## COc1ccc(Br)c2cc(CC3=NOS(=O)N3)ccc12 (centres undefined)
Mus musculus [3]
  Change: <-15%

## O=S1NC(COc2ccc3ccccc3c2)=NO1 (centres undefined)
Mus musculus [1]
  Change: <-15%

## COc1ccc(Cl)cc1C(=O)NCCc1ccc(S(=O)(=O)NC(=O)NC2CCCCC2)cc1 [GLYBURIDE]
Mus musculus [7]
  Glucose level: 311 mg/dL
Mus musculus [8]
  Glucose level: 297 mg/dL
Rattus norvegicus [9]
  Glucose level: 110 mg/dL
Rattus norvegicus [10]
  Glucose level: 71 mg/dL
Rattus norvegicus [11]
  Glucose level: 51 mg/dL
Rattus norvegicus [12]
  Glucose level: 55 mg/dL

## O=S1NC(CSc2ccc3ccccc3c2)=NO1 (centres undefined)
Mus musculus [1]
  Change: -40%

## O=S1NC(CCc2ccc3ccccc3c2)=NO1 (centres undefined)
Mus musculus [1]
  Change: -38%

## O=S1NC(Cc2ccc3c(C(F)(F)F)cccc3c2)=NO1 (centres undefined)
Mus musculus [3]
  Change: <-15%
Mus musculus [4]; [27]
  Change: -30%

## COc1cc2ccccc2cc1CC1=NOS(=O)N1 (centres undefined)
Mus musculus [13]
  Change: -16%

## COc1c(CC2=NOS(=O)N2)ccc2ccccc12 (centres undefined)
Mus musculus [3]
  Change: <-15%
Mus musculus [2]
  Change: -43%

## Cc1cc2ccccc2cc1CC1=NOS(=O)N1 (centres undefined)
Mus musculus [4]; dose 100 mg/kg
  Change: -36% and -20%

## Cc1ccc2ccc(CC3=NOS(=O)N3)cc2c1Br (centres undefined)
Mus musculus [2]
  Change: -21%

## O=S1NC(Cc2ccc3ccccc3c2Br)=NO1 (centres undefined)
Mus musculus [4]; dose 100 mg/kg
  Change: -40% and -21%

## CC(CC1=NOS(=O)N1)c1ccc2ccccc2c1 (centres undefined)
Mus musculus [1]
  Change: -27%

## CSc1ccc(Br)c2ccc(CC3=NOS(=O)N3)cc12 (centres undefined)
Mus musculus [3]
  Change: <-15%
Mus musculus [2]
  Change: -19%

## O=S1NC(Cc2ccc3ccccc3c2F)=NO1 (centres undefined)
Mus musculus [3]
  Change: <-15%
Mus musculus [4]; [27]
  Change: -39%

## O=S1NC(Cc2cc3ccccc3cc2Br)=NO1 (centres undefined)
Mus musculus [3]
  Change: <-15%
Mus musculus [2]
  Change: -28%

## Cc1cc2ccccc2c(C)c1CC1=NOS(=O)N1 (centres undefined)
Mus musculus [3]
  Change: <-15%
Mus musculus [2]
  Change: -45%

## O=S1NC(Cc2ccc3ccccc3c2)=NO1 (centres undefined)
Mus musculus [1]
  Change: -37%
Mus musculus [2]
  Change: <-15%

## O=S1NC(CCCCc2ccc3ccccc3c2)=NO1 (centres undefined)
Mus musculus [4]; dose 100 mg/kg
  Change: -28%

## O=S1NC(Cc2cc3ccccc3cc2Cl)=NO1 (centres undefined)
Mus musculus [3]
  Change: <-15%
Mus musculus [4]; [27]
  Change: -44%

## O=S1NC(Cc2ccc3c(Cl)cccc3c2)=NO1 (centres undefined)
Mus musculus [7]
  Glucose level: 199 mg/dL
Mus musculus [8]
  Glucose level: 223 mg/dL
Mus musculus [4]; dose 100 mg/kg
  Change: -44% and -21%
Rattus norvegicus [14]
  urine volume: 37 mL/day
Rattus norvegicus [15]
  urine volume: 29 mL/day
Rattus norvegicus [16]
  Glucose level: 255 mg/dL
Rattus norvegicus [17]
  Glucose level: 329 mg/dL
Rattus norvegicus [18]
  Glucose level: 5.7 g dl-1 and 2.1 g day-1
Rattus norvegicus [9]
  Glucose level: 111 mg/dL
Rattus norvegicus [10]
  Glucose level: 120 mg/dL
Rattus norvegicus [11]
  Glucose level: 122 mg/dL
Rattus norvegicus [12]
  Glucose level: 118 mg/dL
Rattus norvegicus [19]
  Consumption: 25 g/day
Rattus norvegicus [20]
  Consumption: 25 g/day
Rattus norvegicus [21]
  Consumption: 25 g/day
Rattus norvegicus [22]
  Consumption: 45 mL/day
Rattus norvegicus [23]
  Consumption: 59 mL/day
Rattus norvegicus [24]
  Consumption: 49 mL/day
Rattus norvegicus [25]
  urine volume: 23 mL/day

## C#Cc1cccc2cc(CC3=NOS(=O)N3)ccc12 (centres undefined)
Mus musculus [3]
  Change: -19%
Mus musculus [4]; [27]
  Change: -45%

## Cc1cc2ccccc2c(Br)c1CC1=NOS(=O)N1 (centres undefined)
Mus musculus [3]
  Change: <-15%
Mus musculus [2]
  Change: -34%

## Cc1c(CC2=NOS(=O)N2)ccc2ccccc12 (centres undefined)
Mus musculus [4]; dose 100 mg/kg
  Change: -36% and -20%

## O=S1NC(Cc2ccc3cccc(Cl)c3c2)=NO1 (centres undefined)
Mus musculus [3]
  Change: <-15%
Mus musculus [4]; [27]
  Change: -55%

## CC(C)(C1=NOS(=O)N1)c1ccc2ccccc2c1 (centres undefined)
Mus musculus [1]
  Change: <-15%

## O=S1NC(C(Cc2ccccc2)c2ccc3ccccc3c2)=NO1 (centres undefined)
Mus musculus [1]
  Change: <-15%

## O=S1NC(Cc2ccc3cc(Br)ccc3c2)=NO1 (centres undefined)
Mus musculus [3]
  Change: <-15%
Mus musculus [2]
  Change: -25%

## COc1cccc2cc(CC3=NOS(=O)N3)ccc12 (centres undefined)
Mus musculus [26]
  Change: <-15%
Mus musculus [13]
  Change: <-15%

## O=S1NC(Cc2ccc3cccc(Br)c3c2)=NO1 (centres undefined)
Mus musculus [4]; dose 100 mg/kg
  Change: -59% and -48%

## O=S1NC(Cc2ccc3ccccc3c2Cl)=NO1 (centres undefined)
Mus musculus [3]
  Change: <-15%
Mus musculus [4]; [27]
  Change: -27%

## O=S1NC(Cc2ccc3c(Br)cccc3c2)=NO1 (centres undefined)
Mus musculus [4]; dose 100 mg/kg
  Change: -47% and -35%

## COc1ccc2ccc(CC3=NOS(=O)N3)cc2c1 (centres undefined)
Mus musculus [2]
  Change: -19%

## O=S1NC(Cc2ccc3cc(F)ccc3c2Cl)=NO1 (centres undefined)
Mus musculus [26]
  Change: <-15%

## Cc1cccc2cc(CC3=NOS(=O)N3)ccc12 (centres undefined)
Mus musculus [3]
  Change: <-15%
Mus musculus [4]; [27]
  Change: -37%

## CCc1c(CC2=NOS(=O)N2)ccc2ccccc12 (centres undefined)
Mus musculus [3]
  Change: <-15%
Mus musculus [4]; dose 5 mg/kg, in the assay text read “at 5 mg/kg” for “at 100 mg/kg”
  Change: -24%

## CSc1cccc2cc(CC3=NOS(=O)N3)ccc12 (centres undefined)
Mus musculus [2]
  Change: <-15%

## O=S1NC(Cc2ccc3ccc(Cl)cc3c2)=NO1 (centres undefined)
Mus musculus [2]
  Change: <-15%

## O=S1NC(Cc2cc3ccccc3cc2C(F)(F)F)=NO1 (centres undefined)
Mus musculus [3]
  Change: <-15%
Mus musculus [4]; [27]
  Change: -30%

## C=Cc1cccc2cc(CC3=NOS(=O)N3)ccc12 (centres undefined)
Mus musculus [2]
  Change: -17%

## CC(C1=NOS(=O)N1)c1ccc2ccccc2c1 (centres undefined)
Mus musculus [1]
  Change: -49%

## O=S1NC(/C=C/c2ccc3ccccc3c2)=NO1 (centres undefined)
Mus musculus [1]
  Change: <-15%
